Measurements collected from several papers.
Protocols differ between the studies behind these lines. Values after ≈ are worked out from the molar mass of the structure shown.

O=C1CCc2ccc(O)c(c2)Oc2ccc(cc2)[C@H]2O[C@@H]2CO1  IC50 (tubulin polymerisation, inhibitor): > 40 µM
Cc1cc(N(CCO)CCO)ccc1C=O  IC50 (CAKI-1; cell growth or viability): > 10 µg/mL
N.N.[Cl][Pt][Cl]  IC50 (HCC827; cell growth or viability, MTT; 72 h): 3 µM
CN1C[C@H](C(=O)N[C@]2(C)O[C@@]3(O)[C@@H]4CCCN4C(=O)[C@H](Cc4ccccc4)N3C2=O)C=C2c3cccc4[nH]cc(c34)C[C@H]21  EC50 (WI-38; cell growth or viability, MTT; 72 h): 57 µM
OC(Cn1cncn1)(Cn1cncn1)c1ccc(F)cc1F  MIC (Cryptococcus neoformans; microbial growth, broth dilution): 3.12 µg/mL (≈ 10.2 µM)
Cc1cccc(-n2ncc(Cl)c(Cl)c2=O)c1  IC50 (HCC827; cell growth or viability, resazurin; 96 h): 0.09 µM
O=C1CCc2ccc(O)c(c2)Oc2ccc(cc2)/C=C\CO1  IC50 (tubulin polymerisation, inhibitor): > 40 µM
O=C(CCCCCCCCCCOc1ccccc1)NP(=O)(O)O  MIC (Bacillus subtilis; microbial growth; ATCC23857): > 200 µg/mL
O=[N+]([O-])c1ccc(C2=[N+]([O-])c3ccccc3N3CCN=C23)cc1  MIC50 (Clostridium perfringens; microbial growth): ≤ 0.06 µg/mL
CN[C@@H]1[C@H](O)[C@H](NC)[C@H]2O[C@@]3(O)C(=O)C[C@@H](C)O[C@H]3O[C@@H]2[C@H]1O  MIC (Proteus vulgaris; microbial growth, broth dilution; ATCC33420): 50 µg/mL (≈ 150 µM)
COc1ccc(/C=C\c2cc(OC)c(OC)c(OC)c2)cc1  IC50 (tubulin polymerisation, inhibitor, absorbance): 1.1 µM
CCCCCCCC(=O)NP(=O)(O)O  MIC (Bacillus subtilis; microbial growth; ATCC23857): > 200 µg/mL
Cc1ncc([N+](=O)[O-])n1CCO  MIC50 (Clostridium perfringens; microbial growth): 0.5 µg/mL (≈ 2.92 µM)
